Assays:
Format in all cases: toxicity, cell-based
Fibroblast = experiment: Incucyte cell viability with human fibroblast; conditions: 10 µM, compound concentration 10 uM; note: filed as whole numbers so only -1 and 0 and 1 occur
HEK-293T [1] = experiment: Incucyte cell viability with HEK293T; conditions: human, 10 µM, compound concentration 10 uM; note: filed as whole numbers so only -1 and 0 and 1 occur
HEK-293T [2] = experiment: Multiplex assay against HEK293T; conditions: human;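 for Population Tubulin-Different-Phenotype (%): share of the cells with healthy nuclei that show this phenotype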
How it was run: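 On a CQ1 microscope at 37°C and 5% CO2, live cells were imaged after compound addition. They had been stained at seeding with Hoechst33342, BioTracker Green Microtubule Cytoskeleton Dye, MitoTracker Red and Annexin V Alexa Fluor 680. CellPathfinder machine-learning gating assigned cells to Hoechst high-intensity objects or normal cells, normal cells to healthy, pyknosed or fragmented nuclei, and pyknosed cells to mitotic or apoptotic. Tubulin, mitochondrial-mass and membrane-permeability phenotypes are per cents of healthy-nucleus cells.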

[3] = 6 h, replicate number 1, timepoint 6 hours
[4] = 24 h, replicate number 1, timepoint 24 hours
[5] = 12 h, 1 µM, compound concentration 1 uM, replicate 1
[6] = 12 h, 1 µM, compound concentration 1 uM, replicate 2
[7] = 12 h, 10 µM, compound concentration 10 uM, replicate 1
[8] = 12 h, 10 µM, compound concentration 10 uM, replicate 2
[9] = 24 h, 1 µM, compound concentration 1 uM, replicate 1
[10] = 24 h, 1 µM, compound concentration 1 uM, replicate 2
[11] = 24 h, 10 µM, compound concentration 10 uM, replicate 1
[12] = 24 h, 10 µM, compound concentration 10 uM, replicate 2

Q: For CCOc1ccn(-c2ccc(F)cc2)c(=O)c1C(=O)Nc1ccc(Oc2ccnc(N)c2Cl)c(F)c1 [BMS-777607], which “Growth Rate” value (Fibroblast; [3]) is on record?
A: 0

Q: And the “Growth Rate” value (Fibroblast; 12 h, replicate number 1, timepoint 12 hours)?
A: 0

Q: And the “Growth Rate” value (Fibroblast; 18 h, replicate number 1, timepoint 18 hours)?
A: 0

Q: And the “Growth Rate” value (Fibroblast; [4])?
A: 0

Q: What about the “Growth Rate” value (HEK-293T [1]; 0 h, replicate number 1, timepoint 0 hours) of the same compound?
A: 1

Q: What about the “Growth Rate” value (HEK-293T [1]; [3]) of the same compound?
A: 0

Q: And the “Growth Rate” value (HEK-293T [1]; 12 h, replicate number 2, timepoint 12 hours)?
A: 1

Q: And the “Growth Rate” value (HEK-293T [1]; [4])?
A: 1

Q: And the “Growth Rate” value (HEK-293T [1]; 24 h, replicate number 2, timepoint 24 hours)?
A: 0

Q: What about the “Population Apoptotic (%)” value (HEK-293T [2]; [5]) of the same compound?
A: 25%

Q: And the “Population Fragmented Nuclei (%)” value (HEK-293T [2]; [5])?
A: 14%

Q: And the “Population Healthy Nuclei (%)” value (HEK-293T [2]; [5])?
A: 67%

Q: What about the “Population Hoechst High Intensity Objects (%)” value (HEK-293T [2]; [5]) of the same compound?
A: 10%

Q: And the “Population Membrane Permeable-Phenotype (%)” value (HEK-293T [2]; [5])?
A: 6%

Q: And the “Population Mitochondria Different-Phenotype (%)” value (HEK-293T [2]; [5])?
A: 10%

Q: What about the “Population Mitotic Cells (%)” value (HEK-293T [2]; [5]) of the same compound?
A: 75%

Q: What about the “Population Normal (%)” value (HEK-293T [2]; [5]) of the same compound?
A: 89%

Q: And the “Population Pyknosed Nuclei (%)” value (HEK-293T [2]; [5])?
A: 17%

Q: What about the “Population Tubulin-Different-Phenotype (%)” value (HEK-293T [2]; [5]) of the same compound?
A: 22%

Q: What about the “Total Cell Count” value (HEK-293T [2]; [5]) of the same compound?
A: 624

Q: What about the “Population Apoptotic (%)” value (HEK-293T [2]; [6]) of the same compound?
A: 5%

Q: And the “Population Fragmented Nuclei (%)” value (HEK-293T [2]; [6])?
A: 5%

Q: What about the “Population Healthy Nuclei (%)” value (HEK-293T [2]; [6]) of the same compound?
A: 89%

Q: What about the “Population Hoechst High Intensity Objects (%)” value (HEK-293T [2]; [6]) of the same compound?
A: 2%

Q: And the “Population Mitochondria Different-Phenotype (%)” value (HEK-293T [2]; [6])?
A: 16%

Q: What about the “Population Mitotic Cells (%)” value (HEK-293T [2]; [6]) of the same compound?
A: 95%

Q: What about the “Population Normal (%)” value (HEK-293T [2]; [6]) of the same compound?
A: 97%

Q: What about the “Population Pyknosed Nuclei (%)” value (HEK-293T [2]; [6]) of the same compound?
A: 5%

Q: What about the “Population Tubulin-Different-Phenotype (%)” value (HEK-293T [2]; [6]) of the same compound?
A: 48%

Q: What about the “Total Cell Count” value (HEK-293T [2]; [6]) of the same compound?
A: 1393

Q: And the “Population Apoptotic (%)” value (HEK-293T [2]; [7])?
A: 23%

Q: What about the “Population Fragmented Nuclei (%)” value (HEK-293T [2]; [7]) of the same compound?
A: 25%

Q: What about the “Population Healthy Nuclei (%)” value (HEK-293T [2]; [7]) of the same compound?
A: 50%

Q: And the “Population Hoechst High Intensity Objects (%)” value (HEK-293T [2]; [7])?
A: 15%

Q: What about the “Population Membrane Permeable-Phenotype (%)” value (HEK-293T [2]; [7]) of the same compound?
A: 4%

Q: And the “Population Mitochondria Different-Phenotype (%)” value (HEK-293T [2]; [7])?
A: 3%

Q: What about the “Population Mitotic Cells (%)” value (HEK-293T [2]; [7]) of the same compound?
A: 76%

Q: And the “Population Normal (%)” value (HEK-293T [2]; [7])?
A: 84%

Q: And the “Population Pyknosed Nuclei (%)” value (HEK-293T [2]; [7])?
A: 25%

Q: What about the “Population Tubulin-Different-Phenotype (%)” value (HEK-293T [2]; [7]) of the same compound?
A: 3%

Q: And the “Total Cell Count” value (HEK-293T [2]; [7])?
A: 432

Q: And the “Population Apoptotic (%)” value (HEK-293T [2]; [8])?
A: 15%

Q: What about the “Population Fragmented Nuclei (%)” value (HEK-293T [2]; [8]) of the same compound?
A: 9%

Q: And the “Population Healthy Nuclei (%)” value (HEK-293T [2]; [8])?
A: 86%

Q: What about the “Population Hoechst High Intensity Objects (%)” value (HEK-293T [2]; [8]) of the same compound?
A: 2%

Q: What about the “Population Membrane Permeable-Phenotype (%)” value (HEK-293T [2]; [8]) of the same compound?
A: 2%

Q: What about the “Population Mitochondria Different-Phenotype (%)” value (HEK-293T [2]; [8]) of the same compound?
A: 7%

Q: And the “Population Mitotic Cells (%)” value (HEK-293T [2]; [8])?
A: 84%

Q: And the “Population Normal (%)” value (HEK-293T [2]; [8])?
A: 97%

Q: What about the “Population Pyknosed Nuclei (%)” value (HEK-293T [2]; [8]) of the same compound?
A: 4%

Q: What about the “Population Tubulin-Different-Phenotype (%)” value (HEK-293T [2]; [8]) of the same compound?
A: 5%

Q: And the “Total Cell Count” value (HEK-293T [2]; [8])?
A: 1444

Q: What about the “Population Apoptotic (%)” value (HEK-293T [2]; [9]) of the same compound?
A: 17%

Q: And the “Population Fragmented Nuclei (%)” value (HEK-293T [2]; [9])?
A: 11%

Q: What about the “Population Healthy Nuclei (%)” value (HEK-293T [2]; [9]) of the same compound?
A: 76%

Q: What about the “Population Hoechst High Intensity Objects (%)” value (HEK-293T [2]; [9]) of the same compound?
A: 10%

Q: And the “Population Membrane Permeable-Phenotype (%)” value (HEK-293T [2]; [9])?
A: 10%

Q: What about the “Population Mitochondria Different-Phenotype (%)” value (HEK-293T [2]; [9]) of the same compound?
A: 12%

Q: And the “Population Mitotic Cells (%)” value (HEK-293T [2]; [9])?
A: 82%

Q: What about the “Population Normal (%)” value (HEK-293T [2]; [9]) of the same compound?
A: 89%

Q: And the “Population Pyknosed Nuclei (%)” value (HEK-293T [2]; [9])?
A: 12%

Q: And the “Population Tubulin-Different-Phenotype (%)” value (HEK-293T [2]; [9])?
A: 40%

Q: What about the “Total Cell Count” value (HEK-293T [2]; [9]) of the same compound?
A: 625

Q: What about the “Population Apoptotic (%)” value (HEK-293T [2]; [10]) of the same compound?
A: 9%

Q: And the “Population Fragmented Nuclei (%)” value (HEK-293T [2]; [10])?
A: 10%

Q: What about the “Population Healthy Nuclei (%)” value (HEK-293T [2]; [10]) of the same compound?
A: 84%

Q: What about the “Population Hoechst High Intensity Objects (%)” value (HEK-293T [2]; [10]) of the same compound?
A: 6%

Q: What about the “Population Membrane Permeable-Phenotype (%)” value (HEK-293T [2]; [10]) of the same compound?
A: 12%

Q: What about the “Population Mitochondria Different-Phenotype (%)” value (HEK-293T [2]; [10]) of the same compound?
A: 4%

Q: And the “Population Mitotic Cells (%)” value (HEK-293T [2]; [10])?
A: 90%

Q: What about the “Population Normal (%)” value (HEK-293T [2]; [10]) of the same compound?
A: 93%

Q: And the “Population Pyknosed Nuclei (%)” value (HEK-293T [2]; [10])?
A: 4%

Q: What about the “Population Tubulin-Different-Phenotype (%)” value (HEK-293T [2]; [10]) of the same compound?
A: 70%

Q: And the “Total Cell Count” value (HEK-293T [2]; [10])?
A: 1553

Q: And the “Population Apoptotic (%)” value (HEK-293T [2]; [11])?
A: 25%

Q: What about the “Population Fragmented Nuclei (%)” value (HEK-293T [2]; [11]) of the same compound?
A: 18%

Q: What about the “Population Healthy Nuclei (%)” value (HEK-293T [2]; [11]) of the same compound?
A: 69%

Q: And the “Population Hoechst High Intensity Objects (%)” value (HEK-293T [2]; [11])?
A: 13%

Q: What about the “Population Membrane Permeable-Phenotype (%)” value (HEK-293T [2]; [11]) of the same compound?
A: 6%

Q: What about the “Population Mitochondria Different-Phenotype (%)” value (HEK-293T [2]; [11]) of the same compound?
A: 3%

Q: And the “Population Mitotic Cells (%)” value (HEK-293T [2]; [11])?
A: 74%

Q: And the “Population Normal (%)” value (HEK-293T [2]; [11])?
A: 86%

Q: What about the “Population Pyknosed Nuclei (%)” value (HEK-293T [2]; [11]) of the same compound?
A: 12%

Q: And the “Population Tubulin-Different-Phenotype (%)” value (HEK-293T [2]; [11])?
A: 5%

Q: What about the “Total Cell Count” value (HEK-293T [2]; [11]) of the same compound?
A: 433

Q: And the “Population Apoptotic (%)” value (HEK-293T [2]; [12])?
A: 8%

Q: What about the “Population Fragmented Nuclei (%)” value (HEK-293T [2]; [12]) of the same compound?
A: 27%

Q: What about the “Population Hoechst High Intensity Objects (%)” value (HEK-293T [2]; [12]) of the same compound?
A: 2%

Q: What about the “Population Membrane Permeable-Phenotype (%)” value (HEK-293T [2]; [12]) of the same compound?
A: 5%

Q: What about the “Population Mitochondria Different-Phenotype (%)” value (HEK-293T [2]; [12]) of the same compound?
A: 1%

Q: What about the “Population Mitotic Cells (%)” value (HEK-293T [2]; [12]) of the same compound?
A: 91%

Q: And the “Population Normal (%)” value (HEK-293T [2]; [12])?
A: 97%

Q: What about the “Population Pyknosed Nuclei (%)” value (HEK-293T [2]; [12]) of the same compound?
A: 2%

Q: What about the “Total Cell Count” value (HEK-293T [2]; [12]) of the same compound?
A: 2353

Reference: ChEMBL document CHEMBL4689842, “EUbOPEN Chemogenomics Library wave 1” (2021)
